Data from ChEMBL document CHEMBL2057093, “New oxirane derivatives of 1,4-naphthoquinones and their evaluation against T. cruzi epimastigote forms” (Bioorg Med Chem, 2012).

Tests used:
[1] = tested on: Trypanosoma cruzi; test: Antitrypanosomal activity against Trypanosoma cruzi Y epimastigotes assessed as cell death at 50 uM after 72 hrs by propidium iodide staining-based flow cytometric analysis; format: functional
In short: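 T. cruzi Y epimastigotes at 5 × 10^5 cells/mL exposed to compound at 50 µM for 72 h. Cells then centrifuged (1500 g), washed in PBS and stained with 30 µg/mL propidium iodide for 15 min. Flow cytometry acquired 10,000 events in the epimastigote gate, and PI-positive cells were counted as dead. Mean and SD from at least two independent experiments in duplicate.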

[2] = Cytotoxicity against african green monkey Vero cells after 72 hrs by spectrophotometric analysis; format: cell-based; conditions: chlorocebus sabaeus
In short: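 VERO kidney fibroblasts kept in DMEM with 5% fetal bovine serum and HEPES. Seeded at 10^5 cells/well and allowed to adhere 24 h at 37 °C, then exposed to compounds for 72 h. Cells were PBS-washed, fixed in 0.2% formaldehyde, stained 1 h with 0.2% Coomassie Brilliant Blue R-250, and eluted with 1% SDS. Absorbance read at 595 nm. CC50 by Probit from triplicate runs.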

[3] = tested on: Trypanosoma cruzi; test: Antitrypanosomal activity against Trypanosoma cruzi Y epimastigotes after 72 hrs by Neubauer counter-based microscopic analysis; format: functional, organism-based
In short: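 T. cruzi Y epimastigotes (10^6 cells/mL) grown in BHI medium with 10% fetal bovine serum at 28 °C and exposed to compounds from 5 mM DMSO stocks for 72 h. Parasites counted directly in a Neubauer chamber by light microscopy. Untreated and 1% DMSO (v/v) cultures served as negative controls. IC50 (50% growth inhibition) computed by Probit analysis.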

| SMILES | Activity [1] | CC50 at 72 h [2] | IC50 [3] |
| --- | --- | --- | --- |
| CC1(C)CCC23CC2(O1)C(=O)c1ccccc1C3=O (stereo not given) | 3.1% | 66 µM | 60.9 µM |
| CC1(C)CCC2=C(O1)C(=O)C1=C(CCCC1)C2=O | 84.2% | 11.7 µM | 16.3 µM |
| CC1(C)CCC2=C(O1)C1(CO1)C1=C(CCCC1)C2=O (stereo not given) | 17.9% | 58.1 µM | 16.4 µM |
| COC1=CC(=O)c2ccccc2C12CO2 (stereo not given) | 74.2% | 44 µM | 1.13 µM |
| C=CCOC1=CC(=O)c2ccccc2C1=O | 86.3% | < 1 µM | 0.02 µM |
| C=CCOC1=CC(=O)c2ccccc2C12CO2 (stereo not given) | 84.5% | < 1 µM | 0.2 µM |
| O=C1C(Cl)=C(Cl)C2(CO2)c2ccccc21 (stereo not given) | 84.7% | 19 µM | 9.48 µM |
| CC1(C)CCC2=C(O1)C1(CO1)c1ccccc1C2=O (stereo not given) | 85.6% | > 50 µM | 0.05 µM |
| CC1(C)CC2=C(O1)C1(CO1)c1ccccc1C2=O (stereo not given) | 88.5% | 19 µM | 19.3 µM |
| CC1(C)CC2=C(O1)C(=O)c1ccccc1C2=O | 91.4% | 2.7 µM | 8.8 µM |
| COC1=CC(=O)c2ccccc2C1=O [2-Methoxy-1,4-naphthoquinone] | 82.3% | 13 µM | 3.19 µM |
| CC1(C)CCC2=C(O1)C(=O)c1ccccc1C2=O [ALPHA-LAPACHONE] | 82.7% | 1.2 µM | 3.19 µM |
| O=C(Cn1ccnc1[N+](=O)[O-])NCc1ccccc1 [BENZNIDAZOLE] | 26.8% | 48 µM | 11.5 µM |
| O=C1C(Cl)=C(Cl)C(=O)c2ccccc21 [Dichlon] | 84.3% | 6.3 µM | 0.09 µM |
| CC1(C)CCC2=C(O1)c1ccccc1C(=O)C2=O [LAPACHONE] | 91.3% | < 3.1 µM | < 3.1 µM |
